# Test system: tumor biopsies from stage IV NB patients
# Assay: phage overlay binding assay on tumor biopsies from NB patients
# Settings: human NB sections, compared with Mallory Trichrome histology
# Procedure, shortened: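 Frozen sections (5 μm) from stage IV NB patient tumors in OCT, fixed 10 min at room temperature in 4% paraformaldehyde/PBS, washed twice in PBS, and blocked with serum-free protein block. Sections overlaid 1 h at 4°C with 10⁸ T.U./μl of each phage clone; insertless Fd-Tet phage as negative control. Bound phage detected with anti-bacteriophage antibody plus HRP polymer, then hematoxylin counterstain.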
substance,measurement,value
KSFFLSH [Phage #14],tumor component preferentially bound,widely recognizes the whole NB masses
HSYWLSR [Phage #5],tumor component preferentially bound,preferentially bind to non-epithelial tumor components
YEGLISR [Phage #1],tumor component preferentially bound,preferentially bind to non-epithelial tumor components
WSWPREL [Phage #8],tumor component preferentially bound,preferentially bind to non-epithelial tumor components
ALAAHKL [Phage #10],tumor component preferentially bound,preferentially bind to non-epithelial tumor components

# Source: article PMC4317336 (Journal of controlled release : official journal of the …, 2013)
